According to the EternaBench riboswitch data:

Test system: MS2 coat protein
Test: apparent Kd, MS2 coat protein; higher = weaker binding; RNA-MaP array; FMN 200 µM where present
Outline: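 Apparent Kd: the median of filtered binding-curve fits from single clusters. Designs were transcribed on Illumina sequencing-chip clusters by stalled E. coli RNA polymerase and titrated with SNAP-549-labelled MS2 coat protein from 0.7 or 1.5 nM, doubling to 3 µM, in 100 mM Tris-HCl pH 7.5, 80 mM KCl, 4 mM MgCl2, BSA, DTT, yeast tRNA and Tween-20. Each series ran without and then with constant ligand, and green signal was normalised to red-channel RNA signal and control-cluster median Fmax.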

[1] = designed as: OFF switch for flavin mononucleotide, no ligand
[2] = ligand present: flavin mononucleotide, designed as: OFF switch for flavin mononucleotide
[3] = designed as: ON switch for flavin mononucleotide, no ligand
[4] = ligand present: flavin mononucleotide, designed as: ON switch for flavin mononucleotide

UGGUUGUGAGGAUAUCCAAUAUAUGACAUGAGGAUCACCCAUGUUUCCACUCGUACCUCCGGAGAAGGCACUUGGU
apparent Kd [1]: 33.4 nM | apparent Kd [2]: 28.4 nM

UGUAAUAUUAUAGGAUAUGGUUACGAUACGUAACCAGAAGGGUGAUUAUACUAUAAUCUAUACAUGAGGAUCACCCAUGUUUAU
apparent Kd [3]: 205 nM | apparent Kd [4]: 110 nM

UGUAUUAUCGGAGGAUAUCGAUAUCAAACAUGAGGAUCACCCAUGUUGAGGAUCACCCAUGUCCACGAGAAGGCCGGCGUACUC
apparent Kd [3]: 25.7 nM | apparent Kd [4]: 26.4 nM

UGUCAGAUGGUAGGAUAUCCAUAUCGCGUGUCCCUUUCCUAACAUGAGGAUCACCCAUGUCGGUGGGAGAAGGGCCGUAUGGUG
apparent Kd [1]: 13.2 nM | apparent Kd [2]: 12.1 nM

UGUCAUAUAUAGAAGGGUAGUAGGGUAUUACAUGAGGAUCACCCAUGUAUUAUAGGAUAUGUGUAUAGUUUUUAUUCAAGUAUA
apparent Kd [1]: 22.8 nM | apparent Kd [2]: 17 nM

UGUCCACAUGAGGAUCACCCAUGUGAGGAUAUCCAUAAACACAUCGUAUGUGUAUUAUGGAGAAGGCACACACA
apparent Kd [1]: 16.1 nM | apparent Kd [2]: 21.9 nM

UGUCCAUAGCAGAAGGACAUGAAUAAACGUGAAAACAUGAGGAUCACCCAUGUAGGAUAUGCUAUGGACUAAGAGCGAAAGCUC
apparent Kd [1]: 34.7 nM | apparent Kd [2]: 494 nM

UGUCCAUAGCAGAAGGACAUGAGGAUCACCCAUGUAAUCAUACAAAUAUAUGUAGGAUAUGCUAUGGACUAAGAGCGAAAGCUC
apparent Kd [1]: 6.14 nM | apparent Kd [2]: 6.74 nM

UGUCGGAGCAAAGGAUAUUACAUGAGGAUCACCCAUGUAUGAACCAAUAGCUGGAAACAGCAAUGUAAGAAGGCUGCUCCGACA
apparent Kd [1]: 4.79 nM | apparent Kd [2]: 5.81 nM

UGUCGGAGCAGAGGAUAUACAUGAGGAUCACCCAUGUAAUAAAGUGAAGCCUGGAAACGGGCAAUGUAGAAGGCUGCUCCGACA
apparent Kd [1]: 11.3 nM | apparent Kd [2]: 87.8 nM

UGUCGGAGCAGAGGAUAUACAUGAGGAUCACCCAUGUAAUAGGAUGAAGCCUGGAAACAGGCAAUGUAGAAGGCUGCUCCGACA
apparent Kd [1]: 57.9 nM | apparent Kd [2]: 670 nM

UGUCGGAGCAGAGGAUAUACAUGAGGAUCACCCAUGUAAUAUGAUCUAGCCUGGAAACAGGCAAUGUAGAAGGCUGCUCCGACA
apparent Kd [1]: 92.6 nM | apparent Kd [2]: 1020 nM

UGUCGGAGCAGAGGAUAUUACAUGAGGAUCACCCAUGUAAGAACCAAUAGCUGGAAACAGCAAUGUAAGAAGGCUGCUCCGACA
apparent Kd [1]: 5.27 nM | apparent Kd [2]: 15.9 nM

UGUCGGAGCAGAGGAUAUUACAUGAGGAUCACCCAUGUAUGAACCAAUACCUGGAAACAGCAAUGUAAGAAGGCUGCUCCGACA
apparent Kd [1]: 12.5 nM | apparent Kd [2]: 141 nM

UGUCGGAGCAGAGGAUAUUACAUGAGGAUCACCCAUGUAUGAACCAAUAGCUGGAAACAGCAAUGUAAGAAGGCUGCUCCGACA
apparent Kd [1]: 37.5 nM | apparent Kd [2]: 531 nM

UGUCGGAGCAGAGGAUAUUACAUGAGGAUCACCCAUGUAUGAACCAAUAGCUGGAAACAGCAAUGUAAGAAGGCUUCUCCGACA
apparent Kd [1]: 7.13 nM | apparent Kd [2]: 45.9 nM

UGUCGGAGCAGAGGAUAUUACAUGAGGAUCACCCAUGUAUGAACCAAUAGCUGGAAACUGCAAUGUAAGAAGGCUGCUCCGACA
apparent Kd [1]: 11.9 nM | apparent Kd [2]: 107 nM

UGUCGGAGCAGAGGAUAUUACAUGAGGAUCACCCAUGUAUGAGCCAAUAGCUGGAAACAGCAAUGUAAGAAGGCUGCUCCGACA
apparent Kd [1]: 19.1 nM | apparent Kd [2]: 206 nM

UGUCGGAGCAGAGGAUAUUACAUGAGGAUCACCCAUGUAUGUACCAAUAGCUGGAAACAGCAAUGUAAGAAGGCUGCUCCGACA
apparent Kd [1]: 6 nM | apparent Kd [2]: 24.7 nM

UGUGCGUAUGUGAGGAUAUGCUGGUCCUUGGAUCGGCAGAAGGCACAUGAGGAUCACCCAUGUGGUGUCGUUCG
apparent Kd [1]: 239 nM | apparent Kd [2]: 24 nM

UGUGCGUUGAUCUUCGAUCGGAGUACAUGAGGAUCACCCAUGUAGGAUAUUCAAAGACGCAGAUAGAAGAAGGACAUCGGAUUA
apparent Kd [1]: 13.2 nM | apparent Kd [2]: 11.1 nM

UGUGGGUCCGUUAGGAUAUUUACAGGCAUGCCUGUAAAGAAGGAACAUGAGGAUCACCCAUGUUUGACAAAUUU
apparent Kd [1]: 16.9 nM | apparent Kd [2]: 39.8 nM

UGUGUGUGGCAGGAUAUGCAGGUAAUAAGACGGGUAGAAGGGUCUACAUGAGGAUCACCCAUGUGGCCGGUUGG
apparent Kd [1]: 16.1 nM | apparent Kd [2]: 18.2 nM
